Compound activity as filed in PubChem BioAssay.
This is a sample that favours compounds with a hit; in the whole collection about 1.7% have one here.
PfHsp90 set2: growth inhibition of yeast expressing Plasmodium Hsp90 | S. cerevisiae expressing PfHsp90, BacTiter-Glo ATP, 48 h; yeast lacking PDR1 and PDR3 efflux regulators | AID 504621 | hit rate 0.32% among 310,000 | inhibition, % at 9.4 µM;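 active = every replicate shows inhibition above about 80%, whatever the replicate mean, limit read from the data; inconclusive = mean inhibition reaches the set limit but some replicate falls short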
CSC inhib: blocks cancer stem cells; cancer stem cell-like cells viability, luminescence; inhibition, % at 7.5 µM; hit rate 1.1% among 300,000; in the data active = inhibition above about 75%; inconclusive = no clear call, values can overlap the other calls; tested in HMLE shEcad cells
SKKanGAS inh: blocks kanamycin growth of S. pyogenes SKKanGAS strain. BacTiter-Glo, 6 h. inhibition, % at 7.5 µM. hit rate 1.3% among 300,000. AID 1662;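 active = mean replicate score, as percent of positive control median, at least 50; inconclusive = mean below 50 but one replicate at or above 50; inactive = mean and every replicate below 50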;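 note: strain carries kanamycin resistance gene driven by streptokinase promoter and grows in 40 µg/ml kanamycin; loss of luminescence reflects streptokinase promoter inhibition or plain growth inhibition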
Rtt109 Vps75: inhibitors of Candida albicans Rtt109/Vps75 histone acetyltransferase; Q5AAJ8; purified Rtt109/Vps75, ThioGlo CoA-SH fluorescence, 4 h; inhibition, % at 34.9 µM; hit rate 0.16% among 330,000; AID 540336;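 active = inhibition of at least 50% in every replicate; inconclusive = best replicate reaches 50% inhibition but some replicates fall short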
Target sequence (Q5AAJ8 whole entry, looked up): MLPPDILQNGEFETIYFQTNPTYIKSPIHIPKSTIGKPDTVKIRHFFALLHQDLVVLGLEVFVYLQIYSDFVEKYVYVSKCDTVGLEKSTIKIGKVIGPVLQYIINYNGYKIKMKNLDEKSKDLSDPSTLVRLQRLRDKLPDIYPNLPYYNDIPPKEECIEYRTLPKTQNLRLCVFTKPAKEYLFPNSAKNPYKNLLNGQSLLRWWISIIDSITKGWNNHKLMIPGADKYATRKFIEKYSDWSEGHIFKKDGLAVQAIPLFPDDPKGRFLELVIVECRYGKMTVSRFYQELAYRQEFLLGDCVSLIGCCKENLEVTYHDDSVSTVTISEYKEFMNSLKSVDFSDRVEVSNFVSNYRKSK
FN deposit inh: fibronectin deposition inhibition; AH1F fibroblasts, Alexa488-fibronectin deposition fluorescence, overnight; inhibition, % at 12.6 µM; hit rate 0.086% among 350,000; AID 743247;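 active = mean inhibition across replicates of 30% or more, regardless of how many single replicates reach that level; inconclusive = mean under 30% yet at least half of replicates reach 30%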
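Measured by – fluorescence 485/525 nm · System – AH1F fibroblast monolayer, labelled fibronectin deposition · Amount – 10000 cells per well · Buffer or medium – serum-reduced DMEM (2% serum) · Doses – single dose, pinned · Also added – fluorescent fibronectin at 24 nM final · Schedule – 1 h cell attachment, overnight exposure to compound and label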
PglD inh: PglD (C. jejuni) enzyme inhibition; purified PglD enzyme, DTNB colorimetric CoA detection; inhibition, % at 12.5 µM; hit rate 0.098% among 360,000; AID 602405; in the data active = inhibition above about 16%, passing the limit was not always enough; inconclusive = no clear call, values can overlap the other calls
Of the large screens only hits and unclear results are named; the others gave an inactive call.

COc1ccccc1NCc1ccc([N+](=O)[O-])s1	none
COc1nc(-c2ccccc2)ncc1S(=O)(=O)c1ccccc1	Rtt109 Vps75 inconclusive (no result: PglD inh)
Cc1cccc(-c2ccc([C@@H]3[C@H]4CN(Cc5cncnc5)CCCCN4[C@H]3CO)cc2)c1	none (no result: PfHsp90 set2, CSC inhib, SKKanGAS inh, Rtt109 Vps75, FN deposit inh)
Cc1cc(C(=O)N/N=C/c2ccc([N+](=O)[O-])o2)c(C)o1	none (no result: PglD inh)
COC(=O)C[C@H]1C=C[C@H](N)[C@H](CO)O1	none (no result: PfHsp90 set2, CSC inhib, SKKanGAS inh, Rtt109 Vps75)
O=C(NNc1nc(-c2ccccc2)cs1)c1ccc(F)cc1	SKKanGAS inh 53
Cc1ccc(CSc2nc3sc(C)c(C)c3c(=O)n2Cc2ccco2)cc1	CSC inhib inconclusive, SKKanGAS inh 78 (no result: FN deposit inh)
Cc1cc2c(cc1C)CSC(c1c(O)ccc3ccccc13)SC2	PfHsp90 set2 100, CSC inhib 112, SKKanGAS inh 94
COc1ccccc1C#Cc1ccc([C@@H]2[C@@H](CO)N3CCCCN(C(=O)C4CC4)C[C@@H]23)cc1	none (no result: PfHsp90 set2, CSC inhib, SKKanGAS inh, Rtt109 Vps75, FN deposit inh)
O=C(C[C@@H]1C[C@@H]2c3cc(NC(=O)CC4CC4)ccc3O[C@@H]2[C@H](CO)O1)NCc1cccnc1	none (no result: PfHsp90 set2, CSC inhib, SKKanGAS inh, Rtt109 Vps75)
O=C(Nc1ccc(Cl)c(C(F)(F)F)c1)c1ccncc1	none
COCC(=O)Nc1ccc2c(c1)C(=O)N(C)[C@H]1CC[C@@H](CC(=O)NCC3CC3)O[C@@H]1CO2	none (no result: PfHsp90 set2, CSC inhib, SKKanGAS inh, Rtt109 Vps75)
CCOc1ccc(NC(=O)c2ccncc2)cc1	none (no result: FN deposit inh)
CCCNC(=O)N(C)C[C@@H]1Oc2cc(-c3ccncc3)ccc2S(=O)(=O)N([C@H](C)CO)C[C@H]1C	none (no result: PfHsp90 set2, CSC inhib, SKKanGAS inh, Rtt109 Vps75, FN deposit inh)
CCc1nc(N2CCN(Cc3ccc4c(c3)OCO4)CC2)c2oc3ccccc3c2n1	CSC inhib 81 (no result: PfHsp90 set2, Rtt109 Vps75)
Cc1ccc2nc(NC(=O)c3cccc(-c4cc5ccccc5oc4=O)c3)sc2c1	CSC inhib 99 (no result: PfHsp90 set2, Rtt109 Vps75, FN deposit inh, PglD inh)
C[C@@H]1CN([C@@H](C)CO)C(=O)Cc2cc(NC(=O)C3CC3)ccc2O[C@H]1CN(C)Cc1ccccc1	none (no result: PfHsp90 set2, CSC inhib, SKKanGAS inh, Rtt109 Vps75, FN deposit inh)
C[C@H](O)C#Cc1cnc2c(c1)C(=O)N([C@H](C)CO)C[C@H](C)[C@@H](CN(C)C(=O)c1ccccc1)O2	none (no result: PfHsp90 set2, CSC inhib, SKKanGAS inh, Rtt109 Vps75)
COC(=O)c1c(NC(=O)c2ccc([N+](=O)[O-])o2)sc2c1CCN(C(C)C)C2	SKKanGAS inh 57.0
Cc1ccc(C(=O)Nc2nc(-c3ccccc3)c(-c3ccccc3)o2)cc1	SKKanGAS inh 113 (no result: CSC inhib, PglD inh)
Oc1ccc(/C=N/N=C(c2ccccc2)c2ccccc2)c(O)c1O	none (no result: SKKanGAS inh, PglD inh)
O=C(Nc1ccc(Cl)c(Cl)c1)Nc1ccccc1O	CSC inhib 93.3
O=C1C=CC2(O[C@H](c3ccccc3)[C@@H](c3ccccc3)O2)[C@H](Sc2ccccc2O)C1	PfHsp90 set2 113, FN deposit inh 45 (no result: CSC inhib, SKKanGAS inh, PglD inh)
CCC(=O)N1[C@H](CO)[C@@H](c2ccc(-c3ccc(F)cc3)cc2)[C@@H]1CNC(C)=O	none (no result: PfHsp90 set2, CSC inhib, SKKanGAS inh, Rtt109 Vps75)
Cc1noc(C)c1NC(=O)Nc1cccc2c1O[C@@H](CN(C)Cc1ccccc1)[C@@H](C)CN([C@@H](C)CO)C2=O	none (no result: PfHsp90 set2, CSC inhib, SKKanGAS inh, Rtt109 Vps75, FN deposit inh)
Cc1cnc(NC(=O)c2cc3c(C)nn(Cc4ccccc4Cl)c3s2)s1	SKKanGAS inh 54 (no result: PglD inh)
CCC(=O)N1C[C@@H](C)[C@@H](OC)CN(C)C(=O)c2cc(NC(=O)Nc3cccc(F)c3)ccc2OC[C@H]1C	none (no result: PfHsp90 set2, CSC inhib, SKKanGAS inh, Rtt109 Vps75)
Oc1cccc(C(Nc2nccs2)c2ccc3cccnc3c2O)c1 (stereo not drawn)	CSC inhib 110 (no result: PglD inh)
O=C(C[C@H]1C[C@H]2c3cc(NC(=O)CC4CC4)ccc3O[C@H]2[C@@H](CO)O1)NCc1ccc(-c2ccccc2)cc1	none (no result: PfHsp90 set2, CSC inhib, SKKanGAS inh, Rtt109 Vps75)
C[C@@H]1CN([C@H](C)CO)C(=O)c2cc(N(C)C)ccc2O[C@@H]1CN(C)Cc1ccc(-c2ccccc2)cc1	none (no result: PfHsp90 set2, CSC inhib, SKKanGAS inh, Rtt109 Vps75, FN deposit inh)
COc1ccccc1-c1cnc2c(c1)C(=O)N([C@@H](C)CO)C[C@@H](C)[C@@H](CN(C)C(=O)c1ccccc1)O2	none (no result: PfHsp90 set2, CSC inhib, SKKanGAS inh, Rtt109 Vps75)
CN(C)C(CNC(=O)c1ccc(C(=O)c2ccccc2)cc1)c1ccccc1 (stereo not drawn)	Rtt109 Vps75 54.2
CCc1nc(N2CCCCC2C(=O)O)c2oc3ccccc3c2n1 (stereo not drawn)	none (no result: PglD inh)
COc1ccc2[nH]c3c(=O)n(/N=C/[C@H]4C(C)C=C(C)CC4C)c(=O)[nH]c3c2c1 (stereo partly drawn)	CSC inhib 88
CCCn1c(NC(=O)c2ccccc2Br)nc2ccccc21	SKKanGAS inh 57.9
CCOC(=O)c1ccc(N2C(=O)C=CC2=O)cc1	PfHsp90 set2 130.2 (no result: FN deposit inh)
NCCCn1c(C(=O)c2cc(Cl)c(N)c(Cl)c2)c2ccc([N+](=O)[O-])cc2[n+]1[O-]	SKKanGAS inh 63
